This data set is described as follows: Toxicity liver stage against HepG2, at 10uM. Type of data set: cell-based. On the set-up: test concentration 10 uM, cell line HepG2-A16-CD81EGFP. The following applies: human, HepG2-A16-CD81EGFP cells; read-out: INHIBITION
In short, it runs like this: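 Uninfected HepG2-A16-CD81EGFP cells, 3 × 10^3 per well, 1536-well, plated on prespotted compound at 10 μM final, parasite-free screening media added to match infected plates; puromycin 10 μM positive, DMSO 0.5% negative; run in parallel with 48 h PbLuc assay at 37 °C, 5% CO2; viability by CellTiter-Glo luminescence, normalized to controls.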
For the compound `Cc1cnn(CC2CCCN2Cc2nc(C)c3ccccc3n2)c1` (stereo not drawn), the cytotoxicity at 10 µM is -8.94%.
For `O=C(c1ccc(-n2cccn2)cc1Cl)N1CCCC(O)(CO)C1` (stereo not drawn), the cytotoxicity at 10 µM was -0.226%.
Then `O=C(CNC(Cn1cccn1)c1ccccc1)Nc1cnccn1` (stereo not drawn), with 7.34%; and `CN(C)c1ccc(CN(CC2CCCO2)C(=O)c2csnn2)cc1` (stereo not drawn), with -1.59%; and `COCC(=O)N1CCCC1c1cc(Nc2nnc(C)s2)nc(C)n1` (stereo not drawn), with -6.15%.
Then `O=C(C1CCOC1)N1CCc2ncnc(-c3cccnc3)c2CC1` (stereo not drawn), with -3.13%; and `CC(C)=Cc1c(-c2ccccc2)ncn1CCS(C)(=O)=O`, with -3.15%.
Then `O=C(c1cccs1)N1CCC(O)(CN2CCc3ccccc3C2)C1` (stereo not drawn), with 1.49%; and `Cc1ncc2c(c1C(=O)O)CCN(c1ncc(F)cn1)C2`, with -2.19%; and `CC(C(=O)N1CCCN(Cc2cnn(C)c2)CC1)n1ccnc1` (stereo not drawn), with -13.8%.
Regarding `CN(CC(=O)N1CCCC1)C(=O)c1cccn1CCc1ccccc1`, the cytotoxicity at 10 µM was determined as 6.99%.
In the case of `CCOc1ccc2nc(CN3CCOC(CN)C3)ccc2c1` (stereo not drawn) it was -3.54%; in that of `Cc1cc(C(=O)NC2CCc3nc(C)cn3C2)[nH]n1` (stereo not drawn), -5.15%; in that of `Cn1nc(Cn2ccnc2)c2c1CN(C(=O)c1ccc[nH]1)C2`, -62.7%.
In the case of `CC(=O)N(Cc1ncc(C)o1)C1CCN(Cc2noc(C)n2)C1` (stereo not drawn) it was 0%; in that of `CCn1ccc(C(=O)N(C)Cc2cnn(-c3cccc(OC)c3)c2)n1`, 6.26%; in that of `OC(COCc1ccc2c(c1)OCO2)CN1CC(n2cccn2)C1` (stereo not drawn), -5.89%.
In the case of `NC(=O)c1ccnc(N2CCN(Cc3ccc(F)cc3Cl)CC2)c1`, the cytotoxicity at 10 µM worked out at 40.8%.
In the case of `COCCOc1ccnc(-c2noc([C@@H]3CCCN3C(C)C)n2)c1` it was -12.7%; in that of `CC(C)CN1CCS(=O)(=O)[C@@H]2CCN(S(=O)(=O)CC(C)C)CC[C@@H]21`, 11.3%; in that of `CCc1nsc(N2CCN(Cc3ccno3)CC2)n1`, -8.95%.
In the case of `CCc1nc(Nc2cccc(C(=O)NC)c2)c2c(n1)c(C)nn2CC` it was 1.41%; in that of `CN(C)c1ncccc1CNS(=O)(=O)c1cc(F)ccc1F`, 5.67%; in that of `CC(O)c1cccc(OCc2ccon2)c1` (stereo not drawn), -5.28%.
Then `COCCC(=O)N1CC2(CCN(c3ccccc3)C2)C1`, with 10.3%.
With `CCCc1nc(N2CCCN(c3ccncc3)CC2)c2cnn(C)c2n1`, the cytotoxicity at 10 µM is -2.47%.
In the case of `CC[C@@H](CO)Nc1nccc(-c2c[nH]c3cc(C(=O)OC)ccc23)n1` it was 67.7%; in that of `CC(=O)N1CC[C@H]2OCC[C@@]2(C(=O)NCc2cnc(C)cn2)C1`, -106%.
Then `CC(=O)NCc1noc2c1CN(Cc1cccs1)CC2`, with -5.18%; and `Cc1nonc1OCCNC(=O)CCCc1ccc(Cl)cc1`, with 7.49%; and `OC[C@H]1CN(Cc2c(Cl)cncc2Cl)C[C@H]1CN1CCOCC1`, with -107%.
Then `O=C(Nc1ccc(-c2cscn2)cc1)C1CCCN(Cc2ccon2)C1` (stereo not drawn), with 0.414%.
Turning to `CCC(C)n1cnc(S(=O)(=O)N(C)c2cccnc2N(C)C)c1` (stereo not drawn), the cytotoxicity at 10 µM was -3.08%.
Then `O=C(CCNC(=O)C1=Cc2ccccc2OC1)NCc1ccncc1`, with 5.6%.
In the case of `O=C(NCCCn1ccnc1)N1CCCC1c1ccncc1` (stereo not drawn) it was 25.4%.
In the case of `O=C(NCCC1CN(Cc2cccnc2)CCO1)c1ccsc1` (stereo not drawn), the cytotoxicity at 10 µM is -8.03%.
In the case of `Cc1cc(NC(=O)C(C#N)Cc2cnn(C)c2C)no1` (stereo not drawn) it was 4.58%; in that of `COCC1CC2(CCN(C(=O)C3CCSCC3)CC2)CO1` (stereo not drawn), -8.93%; in that of `CC(C)CC(NC(=O)OC(C)(C)C)C(N)=O` (stereo not drawn), 3.29%.
As for `Cc1cc(-c2cnn(CCNC(=O)Cc3ccccn3)c2C2CC2)on1`, the cytotoxicity at 10 µM stood at 2.8%.
Then `C[C@@H]1CN(C2CCOCC2)C[C@]12CCN(c1cccnc1)C2=O`, with 5.95%; and `Cc1nn(C)c(C)c1C1CCCN1CC(=O)Nc1cc(C(C)C)no1` (stereo not drawn), with 2.07%; and `OC(CNCCn1cccn1)c1ccc(Br)cc1` (stereo not drawn), with -19.9%.
Then `CC(=O)c1cnc(NCCCN2CCOCC2)nc1C`, with -2.77%; and `CN(Cc1nncn1C)c1nccc(C2CCCC2)n1`, with -1.14%; and `Cn1ccnc1C1(O)CCN(C(=O)Cc2ccccc2)CC1`, with 5.09%.
In the case of `CCc1nc(C2CCCN2CC(=O)Nc2nnc(C)s2)no1` (stereo not drawn), the cytotoxicity at 10 µM is -1.73%.
In the case of `O=C(Cn1ccc2ccc(Br)cc21)NC[C@@H]1CCCN2CCCC[C@H]12` it was 14.7%; in that of `NC(=O)c1nc(CC(=O)Nc2cccc(C(F)(F)F)c2)no1`, 0.493%; in that of `CSCCCN1C[C@H](NC(=O)c2ccc(CO)cc2)[C@@H](C2CC2)C1`, -11.1%.
In the case of `O=C(CCn1ccc(=O)[nH]c1=O)N1CCC(Oc2ncccc2Cl)CC1` it was 1.71%; in that of `Cc1noc(C(C)N2CCN(CCN3CCCC3=O)CC2)n1` (stereo not drawn), -13.4%; in that of `Cc1cncc(C2CCCN(Cc3cccn3C)C2)n1` (stereo not drawn), 8.25%.
In the case of `COCC(=O)N1CCN(C(=O)c2scnc2C)CC1` it was -9.75%; in that of `O=S(=O)(c1cc(F)cc(F)c1)N1CCC(Oc2ccc(Cl)cn2)CC1`, -4.63%.
Consider `CC(C)N1CCC2(CC1)CN(C)C(=O)C[C@H]2C(F)(F)F`, for which the cytotoxicity at 10 µM was -160%.
Then `Cc1ccc(N2CC[C@H]3[C@@H]2CCC(=O)N3CCN2CCOCC2)nn1`, with -3.18%; and `CC1(C)CN(C(CNS(N)(=O)=O)c2ccc(Cl)cc2)CCO1` (stereo not drawn), with 6.88%; and `CN1CCN(C(=O)c2cc(C#N)cs2)c2ccccc2C1`, with 10.2%.
In the case of `CC(C)CCN(C)Cc1ccccc1-c1nc(C(C)C)cc(=O)[nH]1` it was 5.46%.
In the case of `O=C(NS(=O)(=O)c1ccccc1)c1ccccc1F` it was 11.4%; in that of `Cc1nnc([C@@H]2C[C@H]3CN(C(=O)C4CC4)C[C@H]3O2)[nH]1`, 19.8%.
With `O=C(CCCNc1ncccn1)N1CCCC(n2ccnc2)C1` (stereo not drawn), the cytotoxicity at 10 µM was -15.1%.
Regarding `COc1ccc(S(=O)(=O)NCCn2cnc(C)cc2=O)cc1C`, the cytotoxicity at 10 µM was found to be 7.69%.
In the case of `Cn1ccc(C(=O)N2CCc3[nH]nc(Nc4ccccc4)c3C2)n1` it was 5.21%.
Then `COCC1c2c(cnn2C)CCN1Cc1ccsc1` (stereo not drawn), with -13.3%; and `CC(=O)c1ccc(NC(=O)c2ccc3c(c2)C2(CCCCC2)CN3)cc1`, with -108%; and `Cc1nn(C)cc1CN(C)C(=O)c1cccnc1`, with 0.992%.
Then `c1coc(CN2CCC3(CC2)COC(COCC2CCOCC2)C3)c1` (stereo not drawn), with 4.67%; and `Cn1cc2c(n1)C(CNCC1CCOCC1)OCC2` (stereo not drawn), with 6.86%.
`CCn1ccnc1CN1CCN(C(C)C(=O)NC2CCCCC2)CC1` (stereo not drawn): the cytotoxicity at 10 µM was -2.17%.
In the case of `CNc1ncc(CN(C)C(=O)c2cccc(-n3cccn3)c2)cn1` it was -2.38%.
Turning to `Cc1ccccc1CN1CCC2(COCc3cnc(N(C)C)nc32)C1` (stereo not drawn), the cytotoxicity at 10 µM was -8.22%.
Then `COc1ccc(-c2nnc(SC(C)C(N)=O)[nH]2)c(OC)c1` (stereo not drawn), with -15%; and `CN(C)C1CCN(C(=O)c2ccnn2-c2ccc3ccccn23)CC1`, with -114%.
With `CC(C)CN1CCC2(C=C(C(=O)N3CCCC3)c3ccccc32)CC1`, the cytotoxicity at 10 µM was -3.12%.
Then `N#Cc1ccc(OCC(O)CN2CCC(Cn3cccn3)CC2)cc1` (stereo not drawn), with -0.775%; and `Cc1ccc(CC(=O)N2CCCn3nnc(Cn4cccn4)c3C2)cc1`, with 9.58%; and `CC(C)c1nc(C2CCCN(C(=O)CCCn3cccn3)C2)no1` (stereo not drawn), with -1.36%.
In the case of `Cc1ccc(OC2(C(=O)O)CCN(C(=O)CCc3ccco3)CC2)cc1` it was -8.06%.
Then `Cc1ccc(CN2CC[C@@H](O)[C@@H]2Cc2cnn(C)c2)o1`, with -71%.
With `CC(C)c1nsc(N2CCSCC2)n1`, the cytotoxicity at 10 µM is -11.6%.
In the case of `CN1CCN(C2COC3(CCN(c4ccc(C#N)cc4)CC3)C2)CC1` (stereo not drawn) it was 8.95%.
On to `CCc1nc(CN(CCc2ccccc2)C2CCN(C)CC2)no1`, for which the cytotoxicity at 10 µM was -0.355%.
In the case of `CNC(=O)c1sc(C2CCCC2)nc1C` it was 13.1%; in that of `CC(C)(CO)CCCNC(=O)NC1(C)Cc2ccccc2C1`, -1%; in that of `CCN1CCc2[nH]cnc2C12CCN(c1ccc(Cl)c(C(=O)O)n1)CC2`, 2.74%.
Then `COc1c(C)cnc(CN2CCCC2c2noc(C3CC3)n2)c1C` (stereo not drawn), with -0.0422%.
As for `CNc1nc(CNC(=O)Nc2cccc(F)c2)cs1`, the cytotoxicity at 10 µM is -5.45%.
Then `c1ccc(OCCNc2ncnc3sc4c(c23)CCNC4)cc1`, with 45.4%; and `c1ccc(-c2nnc3ccc(N4CCC5(CCOC5)C4)nn23)cc1` (stereo not drawn), with 7.12%; and `COCC[C@]1(O)CCN(c2ncc(Cl)cc2F)C[C@H]1C`, with 12.8%.
Then `Cc1cccc(C)c1Nc1noc2c1CN(C(=O)c1ccn(C)n1)CC2`, with 5.69%; and `CCc1ncc2c(n1)CN(Cc1nnc(C(C)C)o1)CC2`, with -4.54%; and `CC(C)NC(=O)c1sc2ccccc2c1C1CCC(CN)CC1` (stereo not drawn), with -3.28%.
In the case of `Cc1cc(C)nc(C2(C)CCCN2CCO)n1` (stereo not drawn) it was -3.89%; in that of `Cc1nc(C)c(CNC(=O)NC(c2nnc3n2CCC3)C(C)C)s1` (stereo not drawn), -1.79%.
Turning to `CCc1nccn1C1CCCN(C(=O)Cc2cn3ccsc3n2)C1` (stereo not drawn), the cytotoxicity at 10 µM is -23%.

For the origin of these results see ChEMBL document CHEMBL4513216, “Probing the Open Global Health Chemical Diversity Library for Multistage-Active Starting Points for Next-Generation Antimalarials” (ACS Infect Dis, 2020).
